Assay results pooled from the literature.
Compare with care: the assays were run in different laboratories.
Target: Homeodomain-interacting protein kinase 2 (HIPK2, Homo sapiens, UniProt Q9H2X6)
Effect on: enzyme activity
Mode: inhibitor

SMILES	test	setting	remaining activity
O=C(O)c1ccc2c(c1)nc(NCCc1ccccc1)c1ccncc12	radiometric	1 µM	4%
CC(C)(C)c1nc2c(s1)c1nc(N)ncc1c1ccc(NS(=O)(=O)c3c(F)cccc3F)c(F)c12	radiometric	1 µM	80%
Cn1c(=O)n(-c2ccc(C(C)(C)C#N)cc2)c2c3cc(-c4cnc5ccccc5c4)ccc3ncc21		10 µM	101%
O=C(O)c1ccc2c(c1)nc(Nc1ccc(Cl)cc1)c1ccncc12	radiometric	1 µM	-1%
O=C(Nc1cnn(-c2csc(C(=O)NC3COC3)c2)c1)Nc1ccccc1Cl		5 µM	102%
CCN(CC)c1ccc(C2=NNC(=O)CC2C)cc1[N+](=O)[O-] (stereo not drawn)		10 µM	106%
O=C(Nc1cnn(-c2csc(C(=O)NC3COC3)c2)c1)Nc1c(F)cccc1Cl		5 µM	92.6%
CC(C)(C)C(=O)c1sc(NC2CCCCC2)nc1N		10 µM	79%
CC(C)(O)[C@H]1CC[C@H](Nc2ccc3ncc(-c4cccc(C(F)(F)F)c4)n3n2)CC1		1 µM	70.3%
COc1cc(Nc2cnc(C#N)c(O[C@H](C)CN(C)C)n2)ncc1-c1cnn(C)c1	radiometric	1 µM	89%
Oc1cccc(-c2nc(N3CCOCC3)c3oc4ncccc4c3n2)c1		10 µM	18%
O=C(O)c1ccc2c(c1)nc(Nc1ccc(F)c(Cl)c1)c1ccncc12	radiometric	1 µM	1%
